Measurements taken from ChEMBL document CHEMBL1122371, “Inhibition of renin by angiotensinogen peptide fragments containing the hydroxy amino acid residue 5-amino-3-hydroxy-7-methyloctanoic acid” (J Med Chem, 1983).

Key:
[1] = target: T1, Renin (Homo sapiens, UniProt P00797); test: Inhibitory activity against human amniotic renin (competitive inhibition)
T1 sequence (P00797 whole entry): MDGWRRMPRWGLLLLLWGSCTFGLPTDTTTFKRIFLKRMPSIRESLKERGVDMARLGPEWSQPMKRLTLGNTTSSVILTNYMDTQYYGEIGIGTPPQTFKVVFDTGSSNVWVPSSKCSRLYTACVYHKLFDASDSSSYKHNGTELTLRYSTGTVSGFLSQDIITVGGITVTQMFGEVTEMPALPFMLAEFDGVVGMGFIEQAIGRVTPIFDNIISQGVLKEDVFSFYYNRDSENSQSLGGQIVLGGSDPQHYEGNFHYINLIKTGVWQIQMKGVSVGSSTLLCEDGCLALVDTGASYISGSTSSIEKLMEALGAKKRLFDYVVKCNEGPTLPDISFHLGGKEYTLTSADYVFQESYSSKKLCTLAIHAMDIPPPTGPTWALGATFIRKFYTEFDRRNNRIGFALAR
Procedure, shortened: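 Angiotensin I generation is reported as nmol/unit enzyme/min for hog kidney renin and nmol/mL/h for human amniotic renin. Points are means of three determinations. Lines are fitted by linear regression, and Ki is the −[I] at their intersection.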

[2] = target: Renin (Sus scrofa); test: Inhibitory activity against hog kidney renin (Non-competitive inhibition)

Row | SMILES | Ki [1] [µM] | Ki [2] [µM]
1 | COC(=O)[C@H](Cc1ccccc1)NC(=O)[C@@H](NC(=O)CC(O)CC(N)CC(C)C)C(C)C (some centres undefined) | 95 | 170
2 | COC(=O)[C@@H](Cc1ccccc1)NC(=O)[C@H](NC(=O)CC(O)CC(N)CC(C)C)C(C)C (some centres undefined) | 1600 | 1180
